# Measured values from ChEMBL document CHEMBL1157584, “Discovery of 4-amino-1-(7H-pyrrolo[2,3-d]pyrimidin-4-yl)piperidine-4-carboxamides as selective, orally active inhibitors of protein kinase B (Akt)” (J Med Chem, 2010).
# How the values were obtained:
# Mus musculus [1] = assay: Plasma clearance in mouse at 25 mg/kg, iv; type: ADME, organism-based; parameters: dose 25 mg/kg, route intravenous; details: in vivo
# [2] = Solubility in aqueous buffer at pH 6.5; type: physicochemical
# [3] = Solubility in aqueous buffer at pH 7.0; type: physicochemical
# Mus musculus [4] = assay: Half life in mouse at 10 mg/kg, iv; type: ADME, organism-based; parameters: dose 10 mg/kg, route intravenous; details: in vivo
# Mus musculus [5] = assay: Volume of distribution at steady state in mouse at 10 mg/kg, iv; type: ADME, organism-based; parameters: dose 10 mg/kg, route intravenous; details: in vivo
# Outline: (§1)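 Mice received a single iv dose, and plasma drug levels were followed over time. Pharmacokinetic parameters, including Vss in L, were fitted to model 201 with default settings.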
# Mus musculus [6] = assay: Plasma clearance in mouse at 10 mg/kg, iv; type: ADME, organism-based; parameters: dose 10 mg/kg, route intravenous; details: in vivo
# [7] = Oral bioavailability in mouse at 10 mg/kg; type: ADME, organism-based; details: in vivo
# Mus musculus [8] = assay: Half life in mouse at 5 mg/kg, iv; type: ADME, organism-based; parameters: dose 5 mg/kg, route intravenous; details: in vivo
# Mus musculus [9] = assay: Volume of distribution at steady state in mouse at 5 mg/kg, iv; type: ADME, organism-based; parameters: dose 5 mg/kg, route intravenous; details: in vivo; outline: as §1
# Mus musculus [10] = assay: Plasma clearance in mouse at 5 mg/kg, iv; type: ADME, organism-based; parameters: dose 5 mg/kg, route intravenous; details: in vivo
# [11] = Oral bioavailability in mouse at 5 mg/kg; type: ADME, organism-based; details: in vivo
# [12] = Plasma concentration in CrTac:Ncr-Fox1 (nu) athymic mouse bearing human U87MG cells at 200 mg/kg, po single dose after 4 hrs; type: ADME, organism-based, U-87MG ATCC; parameters: dose 200 mg/kg, route oral
# Outline: (§2)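 U87MG xenograft-bearing athymic mice given a single oral dose of 200 mg/kg. Compound levels measured in plasma and tumor samples 4 h after dosing.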
# [13] = Drug level in CrTac:Ncr-Fox1 (nu) athymic mouse tumor bearing human U87MG cells at 200 mg/kg, po single dose after 4 hrs; type: ADME, organism-based, Neoplasm, U-87MG ATCC; parameters: dose 200 mg/kg, route oral; details: read-out: Drug uptake; outline: as §2
smiles,measurement,setting,value
NC1(Cc2ccc(Cl)cc2)CCN(c2ncnc3[nH]ccc23)CC1,CL,Mus musculus [1],0.33 L/h
same,solubility,[2],260 µg/mL
same,solubility,[3],Insoluble
CC(C)(C)c1ccc(CC2(N)CCN(c3ncnc4[nH]ccc34)CC2)cc1,t1/2,Mus musculus [4],47.4 min
same,Vdss,Mus musculus [5],0.27 L
same,CL,Mus musculus [6],0.31 L/h
same,bioavailability,[7],< 1%
NC1(C(=O)NCc2ccc(Cl)cc2)CCN(c2ncnc3[nH]ccc23)CC1,t1/2,Mus musculus [8],54 min
same,Vdss,Mus musculus [9],0.06 L
same,CL,Mus musculus [10],0.08 L/h
same,bioavailability,[11],58%
same,concentration at 4 h,[12],20 µM
same,concentration at 4 h,[13],43 µM
